Measured values: ChEMBL document CHEMBL1143313, “Synthesis of novel 4,6-di(substituted)amino-1,2-dihydro-1,3,5-triazine derivatives as topical antiseptic agents” (2009)

Tests used:
Assay type in all cases: functional
Escherichia coli [1] = experiment: Bactericidal activity against Escherichia coli NIHJ JC-2 preincubated for 1 min before addition of growth medium measured after 40 to 48 hrs
Staphylococcus aureus [2] = experiment: Bactericidal activity against Staphylococcus aureus 209PJC preincubated for 3 mins before addition of growth medium measured after 40 to 48 hrs
Staphylococcus aureus [3] = experiment: Antibacterial activity against Staphylococcus aureus 209PJC after 24 hrs
Method in brief: (§1)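 Value is the minimal inhibitory concentration (MIC) against the test organism, read after 24 h of incubation.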

Escherichia coli [4] = experiment: Bactericidal activity against Escherichia coli NIHJ JC-2 preincubated for 5 mins before addition of growth medium measured after 40 to 48 hrs
Escherichia coli [5] = experiment: Antibacterial activity against Escherichia coli NIHJ JC-2 after 24 hrs; method in brief: as §1
Staphylococcus aureus [6] = experiment: Antibacterial activity against methicillin-resistant Staphylococcus aureus 97-115 after 24 hrs
Method in brief: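 Read-out is the minimal inhibitory concentration (MIC), taken after 24 h incubation with the test organism.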

Pseudomonas aeruginosa [7] = experiment: Bactericidal activity against Pseudomonas aeruginosa PAO1 preincubated for 5 mins before addition of growth medium measured after 40 to 48 hrs
Escherichia coli [8] = experiment: Bactericidal activity against Escherichia coli NIHJ JC-2 preincubated for 3 mins before addition of growth medium measured after 40 to 48 hrs
Staphylococcus aureus [9] = experiment: Bactericidal activity against methicillin-resistant Staphylococcus aureus 97-115 preincubated for 1 min before addition of growth medium measured after 40 to 48 hrs
Method in brief: (§2)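 Read-out is the minimal bactericidal concentration (MBC), taken after 1, 3 and 5 min contact of compound with the test organism.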

Staphylococcus aureus [10] = experiment: Bactericidal activity against Staphylococcus aureus 209PJC preincubated for 1 min before addition of growth medium measured after 40 to 48 hrs
Staphylococcus aureus [11] = experiment: Bactericidal activity against Staphylococcus aureus 209PJC preincubated for 5 mins before addition of growth medium measured after 40 to 48 hrs
Pseudomonas aeruginosa [12] = experiment: Bactericidal activity against Pseudomonas aeruginosa PAO1 preincubated for 3 mins before addition of growth medium measured after 40 to 48 hrs
Pseudomonas aeruginosa [13] = experiment: Antibacterial activity against Pseudomonas aeruginosa PAO1; method in brief: as §1
Staphylococcus aureus [14] = experiment: Bactericidal activity against methicillin-resistant Staphylococcus aureus 97-115 preincubated for 5 mins before addition of growth medium measured after 40 to 48 hrs; method in brief: as §2
Pseudomonas aeruginosa [15] = experiment: Bactericidal activity against Pseudomonas aeruginosa PAO1 preincubated for 1 min before addition of growth medium measured after 40 to 48 hrs
Staphylococcus aureus [16] = experiment: Bactericidal activity against methicillin-resistant Staphylococcus aureus 97-115 preincubated for 3 mins before addition of growth medium measured after 40 to 48 hrs; method in brief: as §2

Row | SMILES | MBC (Escherichia coli [1]) | MBC (Staphylococcus aureus [2]) | MIC (Staphylococcus aureus [3]) | MBC (Escherichia coli [4]) | MIC (Escherichia coli [5]) | MIC (Staphylococcus aureus [6]) | MBC (Pseudomonas aeruginosa [7]) | MBC (Escherichia coli [8]) | MBC (Staphylococcus aureus [9]) | MBC (Staphylococcus aureus [10]) | MBC (Staphylococcus aureus [11]) | MBC (Pseudomonas aeruginosa [12]) | MIC (Pseudomonas aeruginosa [13]) | MBC (Staphylococcus aureus [14]) | MBC (Pseudomonas aeruginosa [15]) | MBC (Staphylococcus aureus [16])
1 | CC(=O)O.CCCCCCCCNC1=NC(C)(C)NC(NCCc2ccccc2)=N1 | 6.3 µg/mL | 12.5 µg/mL | 0.8 µg/mL | 3.1 µg/mL | 25 µg/mL | 1.6 µg/mL | 3.1 µg/mL | 3.1 µg/mL | > 100 µg/mL | 50 µg/mL | 12.5 µg/mL | 6.3 µg/mL | 25 µg/mL | > 100 µg/mL | 6.3 µg/mL | > 100 µg/mL
2 | CCCCCCCCCCNC1=NC(C)(C)NC(NCCc2ccc(OC)cc2)=N1.Cl | 3.1 µg/mL | 12.5 µg/mL | 0.4 µg/mL | 1.6 µg/mL | 50 µg/mL | 0.8 µg/mL | 1.6 µg/mL | 1.6 µg/mL | 25 µg/mL | 50 µg/mL | 6.3 µg/mL | 3.1 µg/mL | 50 µg/mL | 6.3 µg/mL | 3.1 µg/mL | 6.3 µg/mL
3 | CC(=O)O.CCCCCCCCCCNC1=NC(C)(C)NC(Nc2ccccc2)=N1 | – | – | 0.4 µg/mL | – | 12.5 µg/mL | 0.4 µg/mL | – | – | – | – | – | – | 100 µg/mL | – | – | –
4 | CC(=O)O.CCCCCCCCCNC1=NC(C)(C)NC(Nc2ccccc2)=N1 | 12.5 µg/mL | 6.3 µg/mL | 0.8 µg/mL | 3.1 µg/mL | 12.5 µg/mL | 0.8 µg/mL | 3.1 µg/mL | 6.3 µg/mL | 25 µg/mL | 12.5 µg/mL | 6.3 µg/mL | 3.1 µg/mL | 12.5 µg/mL | 25 µg/mL | 6.3 µg/mL | 25 µg/mL
5 | CC(=O)O.CCCCCCCCNC1=NC(C)(C)NC(NCc2ccccc2)=N1 | 12.5 µg/mL | 12.5 µg/mL | 0.8 µg/mL | 6.3 µg/mL | 12.5 µg/mL | 1.6 µg/mL | 12.5 µg/mL | 6.3 µg/mL | > 50 µg/mL | 25 µg/mL | 6.3 µg/mL | 12.5 µg/mL | 25 µg/mL | 50 µg/mL | 25 µg/mL | 50 µg/mL
6 | CC(=O)O.CCCCCCCCCCNC1=NC(C)(C)NC(NCc2ccc(C)cc2)=N1 | – | – | 0.8 µg/mL | – | 100 µg/mL | 0.8 µg/mL | – | – | – | – | – | – | 100 µg/mL | – | – | –
7 | CCCCCCCCCNC1=NC(C)(C)NC(NCc2ccc(OC)cc2)=N1.CS(=O)(=O)O | 12.5 µg/mL | 6.3 µg/mL | 0.8 µg/mL | 3.1 µg/mL | 25 µg/mL | 1.6 µg/mL | 12.5 µg/mL | 6.3 µg/mL | > 100 µg/mL | 6.3 µg/mL | 3.1 µg/mL | 12.5 µg/mL | 50 µg/mL | > 100 µg/mL | 25 µg/mL | > 100 µg/mL
8 | CC(=O)O.CCCCCCCCCNC1=NC(C)(C)NC(NCc2ccccc2)=N1 | 6.3 µg/mL | 6.3 µg/mL | 0.8 µg/mL | 3.1 µg/mL | 12.5 µg/mL | 1.6 µg/mL | 3.1 µg/mL | 6.3 µg/mL | 12.5 µg/mL | 12.5 µg/mL | 6.3 µg/mL | 3.1 µg/mL | 12.5 µg/mL | 6.3 µg/mL | 6.3 µg/mL | 6.3 µg/mL
9 | CC(=O)O.CCCCCCCCCCNC1=NC(C)(C)NC(NCCc2ccccc2)=N1 | 12.5 µg/mL | 12.5 µg/mL | 0.8 µg/mL | 12.5 µg/mL | 25 µg/mL | 0.8 µg/mL | 12.5 µg/mL | 12.5 µg/mL | > 50 µg/mL | 50 µg/mL | 12.5 µg/mL | 12.5 µg/mL | 25 µg/mL | > 50 µg/mL | 25 µg/mL | > 50 µg/mL
10 | CC(=O)O.CCCCCCCNC1=NC(C)(C)NC(NCc2ccc(C)cc2)=N1 | 25 µg/mL | 12.5 µg/mL | 0.8 µg/mL | 12.5 µg/mL | 25 µg/mL | 1.6 µg/mL | 12.5 µg/mL | 12.5 µg/mL | 50 µg/mL | 25 µg/mL | 12.5 µg/mL | 12.5 µg/mL | 50 µg/mL | 50 µg/mL | 25 µg/mL | 50 µg/mL
11 | CC(=O)O.CCCCCCCCCCCNC1=NC(C)(C)NC(NCc2ccc(OC)cc2)=N1 | – | – | 0.4 µg/mL | – | 100 µg/mL | 0.8 µg/mL | – | – | – | – | – | – | 100 µg/mL | – | – | –
12 | CC(=O)O.CCCCCCCCCNC1=NC(C)(C)NC(NCCc2ccccc2)=N1 | 12.5 µg/mL | 12.5 µg/mL | 0.4 µg/mL | 3.1 µg/mL | 12.5 µg/mL | 0.8 µg/mL | 1.6 µg/mL | 3.1 µg/mL | 25 µg/mL | 25 µg/mL | 6.3 µg/mL | 3.1 µg/mL | 12.5 µg/mL | 6.3 µg/mL | 12.5 µg/mL | 12.5 µg/mL
